Activity calls are given as the source filed them. The rule behind the calls is not given here.
Tests used:
[1] = target: T1, Histone deacetylase (Mus musculus) (UniProt Q8VH37+Q9Z2V6+Q9Z2V5+O09106+Q8C2B3+P70288+O88895+Q91WA3+Q99N13+Q6NZM9+Q6P3E7); experiment: Inhibition of HDAC in MEF assessed as increase in histone H3 acetylation at 6.1 uM after 24 hrs by Western blot analysis; format: cell-based
Method in brief: (§1)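 Histones acid-extracted in 0.2 N HCl overnight at 4°C; protein measured by BCA. Samples run on 4-12% gels and transferred to nitrocellulose, blocked in 5% BSA. Probed overnight at 4°C for acetyl-H3K9, H3K18, H4K5, H4K8 and total H3/H4, then with IRDye secondaries; infrared imaging.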

[2] = target: T1, Histone deacetylase (Mus musculus); experiment: Inhibition of HDAC in mouse FL5.12 cells assessed as increase in histone H3 acetylation at 10 uM after 6 hrs by Western blot analysis; format: cell-based; method in brief: as §1
[3] = target: T1, Histone deacetylase (Mus musculus); experiment: Inhibition of HDAC in MEF assessed as increase in histone H3 acetylation at 5 uM after 6 hrs by Western blot analysis; format: cell-based; method in brief: as §1
[4] = target: T1, Histone deacetylase (Mus musculus); experiment: Inhibition of HDAC in MEF assessed as increase in histone H4 acetylation at 10 uM after 6 hrs by Western blot analysis; format: cell-based; method in brief: as §1
[5] = target: T1, Histone deacetylase (Mus musculus); experiment: Inhibition of HDAC in MEF assessed as increase in histone H4 acetylation at 5 uM after 6 hrs by Western blot analysis; format: cell-based; method in brief: as §1
[6] = target: T1, Histone deacetylase (Mus musculus); experiment: Inhibition of HDAC in MEF assessed as increase in histone H4K5 acetylation at 5 uM after 6 hrs by Western blot analysis; format: cell-based; method in brief: as §1
[7] = target: T1, Histone deacetylase (Mus musculus); experiment: Inhibition of HDAC in MEF assessed as increase in histone H3K9 acetylation at 6.1 uM after 24 hrs by Western blot analysis; format: cell-based; method in brief: as §1
[8] = target: T1, Histone deacetylase (Mus musculus); experiment: Inhibition of HDAC in MEF assessed as increase in histone H4K5 acetylation at 10 uM after 6 hrs by Western blot analysis; format: cell-based; method in brief: as §1
[9] = target: Histone deacetylase (Homo sapiens) (UniProt Q13547+O15379+Q9UBN7+Q92769+Q9UQL6+Q8WUI4+Q9BY41+Q96DB2+P56524+Q9UKV0+Q969S8); experiment: Inhibition of HDAC (unknown origin) at 5 uM; format: protein assay
[10] = target: T1, Histone deacetylase (Mus musculus); experiment: Inhibition of HDAC in MEF assessed as increase in histone H3 acetylation at 10 to 20 uM after 6 hrs by Western blot analysis; format: cell-based; method in brief: as §1
[11] = target: T1, Histone deacetylase (Mus musculus); experiment: Inhibition of HDAC in MEF assessed as increase in histone H3K9 acetylation at 5 uM after 6 hrs by Western blot analysis; format: cell-based; method in brief: as §1
[12] = target: T1, Histone deacetylase (Mus musculus); experiment: Inhibition of HDAC in MEF assessed as increase in histone H3K18 acetylation at 6.1 uM after 24 hrs by Western blot analysis; format: cell-based; method in brief: as §1
[13] = target: T1, Histone deacetylase (Mus musculus); experiment: Inhibition of HDAC in MEF assessed as increase in histone H4K8 acetylation at 5 uM after 6 hrs by Western blot analysis; format: cell-based; method in brief: as §1
[14] = target: T1, Histone deacetylase (Mus musculus); experiment: Inhibition of HDAC in MEF assessed as increase in histone H3K18 acetylation at 5 uM after 6 hrs by Western blot analysis; format: cell-based; method in brief: as §1

Structure (SMILES): CCCCCCCCc1ccc(CCC(N)(CO)COP(=O)(O)O)cc1 (centres undefined)
- inhibition [1]: inactive
- inhibition [2]: inactive
- inhibition [3]: inactive
- inhibition [4]: inactive
- inhibition [5]: inactive
- inhibition [6]: inactive
- inhibition [7]: inactive
- inhibition [8]: inactive
- inhibition [9]: 60 to 75%
- inhibition [10]: inactive
- inhibition [11]: inactive
- inhibition [12]: inactive
- inhibition [13]: inactive
- inhibition [14]: inactive

Source: ChEMBL document CHEMBL4265978, “In search of constrained FTY720 and phytosphingosine analogs as dual acting anticancer agents targeting metabolic and epigenetic pathways” (Eur J Med Chem, 2018)
